{"source": "ChEMBL document CHEMBL1131298", "about": "(J Med Chem, 1998)"}
{"assay": "Kinetic parameter (half-life prodrug/drug) was evaluated", "assay_type": "ADME", "conditions": "not given; call rule not given here", "outline": "(§1)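 10 mM stocks diluted 100-fold to 100 µM in CPG2 assay buffer (100 mM Tris-HCl pH 7.3, 260 µM ZnCl2) at 37 °C. Remaining starting material followed by isocratic C18 HPLC in 10 mM ammonium acetate pH 5.0/methanol, UV at compound-specific wavelength, via repeat injections every 7.5 min or fresh-vial injections every 1 min.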", "units": {"T1/2": "min"}}
{"molecule": "O=C(O)CC[C@H](NC(=O)Nc1ccc(COC(=O)Nc2ccc(N(CCCl)CCCl)cc2)cc1)C(=O)O", "T1/2": 7.6}
{"molecule": "O=C(O)CC[C@H](NC(=O)Nc1ccc(COC(=O)Oc2ccc(N(CCF)CCF)cc2)cc1)C(=O)O", "T1/2": "< 10"}
{"molecule": "O=C(O)CC[C@H](NC(=O)Oc1ccc(COC(=O)Nc2ccc(N(CCCl)CCCl)cc2)cc1)C(=O)O", "T1/2": 8.1}
{"molecule": "O=C(O)CC[C@H](NC(=O)Nc1ccc(COC(=O)Nc2ccc(N(CCF)CCF)cc2)cc1)C(=O)O", "T1/2": 0.4}
{"molecule": "O=C(O)CC[C@H](NC(=O)Nc1ccc(COC(=O)Oc2ccc(N(CCCl)CCCl)cc2)cc1)C(=O)O", "T1/2": 0.3}
{"molecule": "O=C(O)CC[C@H](NC(=O)Oc1ccc(COC(=O)Oc2ccc(N(CCCl)CCCl)cc2)cc1)C(=O)O", "T1/2": 13.7}
{"assay": "Kinetic parameter (half-life) was evaluated; NA ='Not applicable'", "assay_type": "ADME", "conditions": "not given", "outline": "as §1"}
{"molecule": "O=C(O)CC[C@H](NC(=O)Oc1ccc(COC(=O)Nc2ccc(N(CCF)CCF)cc2)cc1)C(=O)O", "T1/2": "Not Active"}
{"molecule": "O=C(O)CC[C@H](NC(=O)Oc1ccc(CO)cc1)C(=O)O", "T1/2": "Not Active"}
{"molecule": "O=C(O)CC[C@H](NC(=O)Oc1ccc(COC(=O)Oc2ccc(N(CCF)CCF)cc2)cc1)C(=O)O", "T1/2": "Not Active"}
{"molecule": "Oc1ccc(N(CCF)CCF)cc1", "T1/2": "Not Active"}
{"assay": "Kinetic parameter(rate of catalysis) was evaluated", "assay_type": "ADME", "conditions": "not given", "units": {"k cat": "s⁻¹"}}
{"molecule": "O=C(O)CC[C@H](NC(=O)Nc1ccc(COC(=O)Nc2ccc(N(CCCl)CCCl)cc2)cc1)C(=O)O", "k cat": 50}
{"molecule": "O=C(O)CC[C@H](NC(=O)Oc1ccc(COC(=O)Nc2ccc(N(CCF)CCF)cc2)cc1)C(=O)O", "k cat": 50}
{"molecule": "O=C(O)CC[C@H](NC(=O)Oc1ccc(CO)cc1)C(=O)O", "k cat": 140}
{"molecule": "O=C(O)CC[C@H](NC(=O)Oc1ccc(COC(=O)Nc2ccc(N(CCCl)CCCl)cc2)cc1)C(=O)O", "k cat": "< 10"}
{"molecule": "O=C(O)CC[C@H](NC(=O)Nc1ccc(COC(=O)Nc2ccc(N(CCF)CCF)cc2)cc1)C(=O)O", "k cat": 50}
{"molecule": "O=C(O)CC[C@H](NC(=O)Nc1ccc(COC(=O)Oc2ccc(N(CCCl)CCCl)cc2)cc1)C(=O)O", "k cat": "< 10"}
{"molecule": "O=C(O)CC[C@H](NC(=O)Oc1ccc(COC(=O)Oc2ccc(N(CCF)CCF)cc2)cc1)C(=O)O", "k cat": "< 10"}
{"molecule": "O=C(O)CC[C@H](NC(=O)Oc1ccc(COC(=O)Oc2ccc(N(CCCl)CCCl)cc2)cc1)C(=O)O", "k cat": "< 10"}
{"molecule": "O=C(O)CC[C@H](NC(=O)Nc1ccc(CO)cc1)C(=O)O", "k cat": 65.4}
{"assay": "Cytotoxicity was evaluated against LS174T-stCPG2(Q)3-expressing cell clone", "assay_type": "functional", "conditions": "Homo sapiens", "outline": "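LS174T colon cells stably transfected with surface-tethered mutant CPG2 (stCPG2(Q)3) plasmid; 2 × 10^6 cells seeded, confluent at 48 h. Compound added from DMSO stock in full medium, a similar dose re-added after 1 h, then 20 h more. Cells reseeded in quadruplicate at ~2 × 10^3/well, grown to control confluence; sulforhodamine-B at 590 nm, IC50 by interpolation.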", "units": {"IC50": "µM"}}
{"molecule": "Nc1ccc(N(CCF)CCF)cc1", "IC50": 121}
{"molecule": "O=C(O)CC[C@H](NC(=O)Nc1ccc(COC(=O)Nc2ccc(N(CCCl)CCCl)cc2)cc1)C(=O)O", "IC50": 0.46}
{"molecule": "O=C(O)CC[C@H](NC(=O)Oc1ccc(COC(=O)Nc2ccc(N(CCF)CCF)cc2)cc1)C(=O)O", "IC50": 257}
{"molecule": "O=C(O)CC[C@H](NC(=O)Nc1ccc(COC(=O)Oc2ccc(N(CCF)CCF)cc2)cc1)C(=O)O", "IC50": 264}
{"molecule": "O=C(O)CC[C@H](NC(=O)Oc1ccc(COC(=O)Nc2ccc(N(CCCl)CCCl)cc2)cc1)C(=O)O", "IC50": 0.62}
{"molecule": "O=C(O)CC[C@H](NC(=O)Nc1ccc(COC(=O)Nc2ccc(N(CCF)CCF)cc2)cc1)C(=O)O", "IC50": 184}
{"molecule": "O=C(O)CC[C@H](NC(=O)Nc1ccc(COC(=O)Oc2ccc(N(CCCl)CCCl)cc2)cc1)C(=O)O", "IC50": 0.48}
{"molecule": "CS(=O)(=O)OCCN(CCCl)c1ccc(C(=O)O)cc1", "IC50": 27.8}
{"molecule": "O=C(O)CC[C@H](NC(=O)Oc1ccc(COC(=O)Oc2ccc(N(CCF)CCF)cc2)cc1)C(=O)O", "IC50": 128}
{"molecule": "O=C(O)CC[C@H](NC(=O)Oc1ccc(COC(=O)Oc2ccc(N(CCCl)CCCl)cc2)cc1)C(=O)O", "IC50": 0.42}
{"molecule": "Oc1ccc(N(CCF)CCF)cc1", "IC50": 323}
